Assay results: ChEMBL document CHEMBL2040780, “Antiarrhythmic properties of phenylpiperazine derivatives of phenytoin with α₁-adrenoceptor affinities” (Bioorg Med Chem, 2012)
Activity calls are given as the source filed them. No cut-off for these calls is given here.

Key:
Rattus norvegicus [1] = test: Antiarrhythmic activity in iv dosed Wistar rat assessed as protection against adrenaline-induced extrasystoles administered 15 mins prior to adrenaline-challenge; type: functional, organism-based; conditions: Heart
Summary of the method: (§1)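 Szekeres model in male Wistar rats anaesthetised with thiopental (60 mg/kg ip). Test compound given iv in water (2.5–10 mg/kg) 15 min before adrenaline 20 µg/kg iv. Scored for extrasystoles, bigeminy and mortality; activity means no premature beats and inhibited arrhythmia versus controls.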

Rattus norvegicus [2] = test: Antiarrhythmic activity in iv dosed Wistar rat assessed as protection against adrenaline-induced bigeminy administered 15 mins prior to adrenaline-challenge; type: functional, organism-based; conditions: Heart; summary of the method: as §1
Rattus norvegicus [3] = test: Antiarrhythmic activity in Wistar rat assessed as effect on heart beat at 5 mg/kg, iv after 5 mins; type: functional
Summary of the method: (§2)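 Male Wistar rats (180–250 g), anaesthetised with thiopental 60 mg/kg ip. Compound given iv in water at 10 mg/kg, or at a lower starting dose of 5 or 2.5 mg/kg. Standard lead II ECG recorded at 50 mm/s just before dosing and at 1, 5 and 15 min after. Heart rate and P–Q, Q–T and QRS intervals were read. n=6 per group, mean ± SEM, one-way ANOVA.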

Rattus norvegicus [4] = test: Hypotensive activity in normotensive Wistar rat assessed as decrease in systolic blood pressure at 2.5 to 10 mg/kg, iv after 1 min measured up to 60 mins; type: organism-based, Artery; set-up: dose 2.5-10 mg/kg, route intravenous; conditions: in vivo
Summary of the method: (§3)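 Right carotid artery cannulated with heparin-saline-filled tubing for blood pressure recording. After 5 min stabilisation, compound injected iv into the caudal vein (2.5–10 mg/kg, 1 ml/kg). Systolic and diastolic pressure followed for 60 min. n=6 per group, mean ± SEM, one-way ANOVA.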

Rattus norvegicus [5] = test: Hypotensive activity in normotensive Wistar rat assessed as decrease in systolic blood pressure at 2.5 to 10 mg/kg, iv at 1 min; type: organism-based, Artery; set-up: dose 2.5-10 mg/kg, route intravenous; conditions: in vivo; summary of the method: as §3
Rattus norvegicus [6] = test: Hypotensive activity in normotensive Wistar rat assessed as decrease in diastolic blood pressure at 2.5 to 10 mg/kg, iv at 1 min; type: organism-based, Artery; set-up: dose 2.5-10 mg/kg, route intravenous; conditions: in vivo; summary of the method: as §3
Rattus norvegicus [7] = test: Cardiotoxicity in Wistar rat assessed as effect on P-Q interval at 5 mg/kg, iv after 15 mins; type: toxicity, organism-based; set-up: dose 5 mg/kg, route intravenous; conditions: in vivo, 0.25 h; summary of the method: as §2
[8] = target: T1, Adrenergic receptor alpha-1 (Rattus norvegicus, UniProt P15823+P23944+P43140); test: Displacement of [3H]prazosin from alpha1 adrenoceptor in rat cerebral cortex after 30 mins by microbeta scintillation counting; type: tissue-based
T1 sequence (P15823 whole entry): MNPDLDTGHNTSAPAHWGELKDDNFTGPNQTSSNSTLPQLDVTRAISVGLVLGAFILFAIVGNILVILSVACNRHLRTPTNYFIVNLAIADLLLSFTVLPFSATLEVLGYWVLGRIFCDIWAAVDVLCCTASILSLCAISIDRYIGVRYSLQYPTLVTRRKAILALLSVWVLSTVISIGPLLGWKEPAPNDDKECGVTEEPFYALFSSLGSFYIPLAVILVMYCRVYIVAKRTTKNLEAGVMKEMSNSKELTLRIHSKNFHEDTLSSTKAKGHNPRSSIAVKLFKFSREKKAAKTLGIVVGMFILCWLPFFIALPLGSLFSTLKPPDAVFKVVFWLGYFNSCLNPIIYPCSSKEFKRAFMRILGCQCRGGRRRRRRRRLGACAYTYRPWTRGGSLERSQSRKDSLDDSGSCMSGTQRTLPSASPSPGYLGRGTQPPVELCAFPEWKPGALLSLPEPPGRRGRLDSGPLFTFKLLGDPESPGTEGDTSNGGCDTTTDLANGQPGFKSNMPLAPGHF
T1 sequence (P23944 whole entry): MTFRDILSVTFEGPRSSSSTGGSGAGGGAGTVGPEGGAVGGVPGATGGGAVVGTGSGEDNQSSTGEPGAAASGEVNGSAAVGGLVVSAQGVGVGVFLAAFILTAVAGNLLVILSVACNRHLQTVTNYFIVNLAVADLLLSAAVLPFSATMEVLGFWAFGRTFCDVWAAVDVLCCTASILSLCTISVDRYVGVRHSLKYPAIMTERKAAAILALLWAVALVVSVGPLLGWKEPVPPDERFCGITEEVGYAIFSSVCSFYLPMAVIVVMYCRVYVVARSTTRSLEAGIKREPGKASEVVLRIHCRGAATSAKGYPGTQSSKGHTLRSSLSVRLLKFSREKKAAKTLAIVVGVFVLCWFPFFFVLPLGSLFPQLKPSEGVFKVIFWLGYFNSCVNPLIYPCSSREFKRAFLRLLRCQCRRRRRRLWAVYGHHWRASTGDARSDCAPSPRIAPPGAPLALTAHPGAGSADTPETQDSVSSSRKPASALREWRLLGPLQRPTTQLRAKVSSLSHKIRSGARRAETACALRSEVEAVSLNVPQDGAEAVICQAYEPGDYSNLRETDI
T1 sequence (P43140 whole entry): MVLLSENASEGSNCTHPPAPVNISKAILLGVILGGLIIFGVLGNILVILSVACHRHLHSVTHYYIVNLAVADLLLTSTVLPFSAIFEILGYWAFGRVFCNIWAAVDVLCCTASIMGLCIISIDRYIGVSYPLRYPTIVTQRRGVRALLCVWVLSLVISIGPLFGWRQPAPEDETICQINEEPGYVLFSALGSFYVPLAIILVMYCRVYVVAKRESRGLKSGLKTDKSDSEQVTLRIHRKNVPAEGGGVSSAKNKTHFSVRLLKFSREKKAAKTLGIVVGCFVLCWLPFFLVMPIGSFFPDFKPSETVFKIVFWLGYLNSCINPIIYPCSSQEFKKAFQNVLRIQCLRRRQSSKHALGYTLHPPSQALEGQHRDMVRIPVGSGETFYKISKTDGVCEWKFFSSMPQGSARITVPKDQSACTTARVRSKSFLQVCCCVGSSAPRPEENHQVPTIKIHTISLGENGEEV
Summary of the method: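 Rat cerebral cortex homogenised in ice-cold 50 mM Tris-HCl (pH 7.6 at 25 °C), washed twice at 20000×g and resuspended at 10 mg wet weight/ml. Incubated with [3H]prazosin (19.5 Ci/mmol) and test compound for 30 min at 25 °C. Nonspecific binding defined with 10 µM phentolamine. GF/B filtration, scintillation counting, three-parameter logistic competition fit.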

Rattus norvegicus [9] = test: Antiarrhythmic activity in dosed Wistar rat assessed as protection against barium chloride-induced fibrillation administered 15 mins prior to barium chloride-challenge; type: functional, Heart
Summary of the method: (§4)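 Szekeres model in male Wistar rats. Activity is gradual disappearance of arrhythmia with restored sinus rhythm; protection against disturbances and death scored. Groups of 6 animals.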

Rattus norvegicus [10] = test: Cardiotoxicity in Wistar rat assessed as effect on QRS interval at 5 mg/kg, iv after 5 mins; type: toxicity, organism-based; set-up: dose 5 mg/kg, route intravenous; conditions: in vivo; summary of the method: as §2
Rattus norvegicus [11] = test: Antiarrhythmic activity in Wistar rat assessed as effect on heart beat at 5 mg/kg, iv after 1 min; type: functional; summary of the method: as §2
Rattus norvegicus [12] = test: Cardiotoxicity in Wistar rat assessed as effect on Q-T interval at 5 mg/kg, iv after 5 mins; type: toxicity, organism-based; set-up: dose 5 mg/kg, route intravenous; conditions: in vivo; summary of the method: as §2
Rattus norvegicus [13] = test: Antiarrhythmic activity in Wistar rat assessed as protection against adrenaline-induced bigeminy at 2.5 to 10 mg/kg, iv administered 15 mins prior to adrenaline-challenge; type: functional, organism-based; conditions: Heart; summary of the method: as §1
Rattus norvegicus [14] = test: Hypotensive activity in normotensive Wistar rat assessed as decrease in diastolic blood pressure at 2.5 to 10 mg/kg, iv after 1 min measured up to 60 mins; type: organism-based, Artery; set-up: dose 2.5-10 mg/kg, route intravenous; conditions: in vivo; summary of the method: as §3
Rattus norvegicus [15] = test: Cardiotoxicity in Wistar rat assessed as effect on P-Q interval at 5 mg/kg, iv after 1 min; type: toxicity, organism-based; set-up: dose 5 mg/kg, route intravenous; conditions: in vivo; summary of the method: as §2
Rattus norvegicus [16] = test: Antiarrhythmic activity in iv dosed Wistar rat assessed as protection against adrenaline-induced arrhythmia administered 15 mins prior to adrenaline-challenge; type: functional; conditions: Heart; summary of the method: as §1
Rattus norvegicus [17] = test: Antiarrhythmic activity in Wistar rat assessed as protection against adrenaline-induced extrasystoles at 2.5 to 10 mg/kg, iv administered 15 mins prior to adrenaline-challenge; type: functional, organism-based; conditions: Heart; summary of the method: as §1
Rattus norvegicus [18] = test: Cardiotoxicity in Wistar rat assessed as effect on QRS interval at 5 mg/kg, iv after 1 min; type: toxicity, organism-based; set-up: dose 5 mg/kg, route intravenous; conditions: in vivo; summary of the method: as §2
Rattus norvegicus [19] = test: Antiarrhythmic activity in barium chloride-induced Wistar rat arrhythmia model assessed as protection against mortality at 2.5 to 10 mg/kg, iv administered 15 mins prior to barium chloride-challenge; type: functional, organism-based; conditions: Heart; summary of the method: as §4
Rattus norvegicus [20] = test: Cardiotoxicity in Wistar rat assessed as effect on P-Q interval at 5 mg/kg, iv after 5 mins; type: toxicity, organism-based; set-up: dose 5 mg/kg, route intravenous; conditions: in vivo; summary of the method: as §2
Rattus norvegicus [21] = test: Cardiotoxicity in Wistar rat assessed as effect on Q-T interval at 5 mg/kg, iv after 15 mins; type: toxicity, organism-based; set-up: dose 5 mg/kg, route intravenous; conditions: in vivo, 0.25 h; summary of the method: as §2
Rattus norvegicus [22] = test: Cardiotoxicity in Wistar rat assessed as effect on Q-T interval at 5 mg/kg, iv after 1 min; type: toxicity, organism-based; set-up: dose 5 mg/kg, route intravenous; conditions: in vivo; summary of the method: as §2
Rattus norvegicus [23] = test: Antiarrhythmic activity in iv dosed Wistar rat assessed as protection against barium chloride-induced extrasystoles administered 15 mins prior to barium chloride-challenge; type: functional, Heart; summary of the method: as §4
Rattus norvegicus [24] = test: Cardiotoxicity in Wistar rat assessed as effect on QRS interval at 5 mg/kg, iv after 15 mins; type: toxicity, organism-based; set-up: dose 5 mg/kg, route intravenous; conditions: in vivo, 0.25 h; summary of the method: as §2
Rattus norvegicus [25] = test: Antiarrhythmic activity in Wistar rat assessed as effect on heart beat at 5 mg/kg, iv after 15 mins; type: functional; summary of the method: as §2

Row | SMILES | Activity (Rattus norvegicus [1]) | Activity (Rattus norvegicus [2]) | Activity (Rattus norvegicus [3]) [min⁻¹] | Activity (Rattus norvegicus [4]) | Activity (Rattus norvegicus [5]) | Activity (Rattus norvegicus [6]) | Activity (Rattus norvegicus [7]) [ms] | Ki [8] [nM] | pKi [8] | Activity (Rattus norvegicus [10]) [ms] | Activity (Rattus norvegicus [11]) [min⁻¹] | Activity (Rattus norvegicus [12]) [ms] | Activity (Rattus norvegicus [14]) | Activity (Rattus norvegicus [15]) [ms] | Activity (Rattus norvegicus [18]) [ms] | Activity (Rattus norvegicus [20]) [ms] | Activity (Rattus norvegicus [21]) [ms] | Activity (Rattus norvegicus [22]) [ms] | Activity (Rattus norvegicus [24]) [ms] | Activity (Rattus norvegicus [25]) [min⁻¹] | other results
1 | CC(C)NCC(O)COc1cccc2ccccc12 (stereo not drawn) | Active | Active | – | – | – | – | – | – | – | – | – | – | – | – | – | – | – | – | – | – | –
2 | CN1C(=O)N(CC(O)CN2CCN(c3ccccc3F)CC2)C(c2ccccc2)(c2ccccc2)C1=O.Cl (racemic) | – | – | 251 | Non-toxic | Toxic | Toxic | 59 | 564.6 | 6.25 | 17 | 272 | 74 | Non-toxic | 64 | 20 | 62 | 68 | 81 | 16 | 258 | Activity (Rattus norvegicus [9]): >50%; Activity (Rattus norvegicus [13]): Active; ED50 (Rattus norvegicus [16]): 1.92 mg/kg; Activity (Rattus norvegicus [17]): Active; Activity (Rattus norvegicus [19]): Active; Activity (Rattus norvegicus [23]): >50%
3 | COC(=O)CN1C(=O)N(CC(O)CN2CCN(c3ccccc3)CC2)C(c2ccccc2)(c2ccccc2)C1=O.Cl (racemic) | – | – | 261 | Non-toxic | Toxic | Toxic | 64 | – | – | 26 | 246 | 81 | Non-toxic | 72 | 33 | 65.2 | 74 | 97 | 22 | 272 | –
4 | COC(=O)CN1C(=O)N(CC(O)CN2CCN(c3ccccc3Cl)CC2)C(c2ccccc2)(c2ccccc2)C1=O.Cl (racemic) | – | – | 256 | Non-toxic | Toxic | Toxic | 59 | 354.7 | 6.45 | 15 | 290 | 76 | Non-toxic | 62 | 16 | 63 | 69 | 76 | 17 | 268 | –
5 | c1ccc(CC2=NCCN2)cc1 [TOLAZOLINE] | Active | Active | – | – | – | – | – | – | – | – | – | – | – | – | – | – | – | – | – | – | ED50 (Rattus norvegicus [16]): 3.4 mg/kg
